Experimental data as given in the EternaBench riboswitch data.

System: MS2 coat protein
Test: apparent Kd, MS2 coat protein; higher = weaker binding; RNA-MaP array; FMN 200 µM where present
Outline: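 Binding was read on Illumina sequencing-chip clusters where stalled E. coli RNA polymerase had transcribed each design. A titration of SNAP-549-labelled MS2 coat protein began at 0.7 or 1.5 nM and doubled to 3 µM, once without ligand and once with constant ligand, in 100 mM Tris-HCl pH 7.5, 80 mM KCl, 4 mM MgCl2, BSA, DTT, yeast tRNA and Tween-20. The apparent Kd is the median of filtered per-cluster binding-curve fits, based on green signal normalised to red-channel RNA signal and control-cluster median Fmax.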

[1] = designed as: OFF switch for flavin mononucleotide, no ligand
[2] = ligand present: flavin mononucleotide, designed as: OFF switch for flavin mononucleotide
[3] = designed as: ON switch for flavin mononucleotide, no ligand
[4] = ligand present: flavin mononucleotide, designed as: ON switch for flavin mononucleotide

GCUGCGCGAGGAUAUGCGGUUCGCGCUGUGGCCCGUGGCGGACAUGAGGAUCACCCAUGUAGAAGGCGUGCGGG
apparent Kd [1]: 13 nM | apparent Kd [2]: 15.1 nM

ACGUGUAAUACAGGAUAUGUUAUGGAUUAAUCAACCAGUUAUUACGUUUCGACAGAAGGGUAUACAUGAGGAUCACCCAUGUUA
apparent Kd [1]: 22.3 nM | apparent Kd [2]: 17.9 nM

ACACAUGAGGAUCACCCAUGUAGCUGGCAUCUGCGCCAGCCACAGGAUAUACGGCAACACAAACCGUAGAAGGGUGAUAAACAC
apparent Kd [3]: 59.5 nM | apparent Kd [4]: 35.5 nM

AGAUGACAAAGUCAUCUCGCGCUGACAUGAGGAUCACCCAUGUAGGAUAUAUUACUCAAAGAGUAAUAGAAGGACAUGUGUCUU
apparent Kd [1]: 29.9 nM | apparent Kd [2]: 72.2 nM

AGUGUGUGGCAGGAUAUUCUGUUGGUUAGGACAGAAGAAGGGUCUACAUGAGGAUCACCCAUGUAAGCGGUUGA
apparent Kd [1]: 251 nM | apparent Kd [2]: 428 nM

GCCAUCGCAUGAGGAUAUGCUCGGGUUUCCCGAGCAGAAGGCAUGUGAUAACACAUGAGGAUCACCCAUGUAGUUAAGAUGGCA
apparent Kd [3]: 5.69 nM | apparent Kd [4]: 4.83 nM

CCGAAUAAGCAGGAUAUCGAAUCGGAAACGAUUCGAGAAGGGUUAACAUGAGGAUCACCCAUGUUCCUUAACGG
apparent Kd [1]: 20.3 nM | apparent Kd [2]: 22.2 nM

GGAUAGGAAAGAGGAUAUACGUGCUAGAGAUACUAGCAAAAUUUCCUCACAUGAGGAUCACCCAUGUAGAAGGCUGUCCUAUCG
apparent Kd [1]: 5.95 nM | apparent Kd [2]: 38.9 nM

ACUUGCUUGCAGAAGGGUGACAUGAGGAUCACCCAUGUAGCGGGCUGGCGUAAAGUCAGCGCGCCACAGGAUAUGCAGGCCUCG
apparent Kd [3]: 61.2 nM | apparent Kd [4]: 47.6 nM

UUUAUAUUCAGAGGAUAUUAAAGUAGUAUAAUAUAAGAAGGCUGUUUGUUUUGUAAAUUUAUUCUACAUGAGGAUCACCCAUGU
apparent Kd [3]: 19.5 nM | apparent Kd [4]: 15.7 nM

CGAGUGAUAGGAUAUACACCUUUUCAGAACAUGUGGCUGUUACAUGAGGAUCACCCAUGUAGAAGGAUCAAGCG
apparent Kd [1]: 65.8 nM | apparent Kd [2]: 66.3 nM

AUGGUUGUCGAGGAUAUGCACCGGCUCGCUGACGCAGAAGGCGACACAUGAGGAUCACCCAUGUCGGUUCGCGU
apparent Kd [1]: 22.4 nM | apparent Kd [2]: 51.4 nM

AAAAAACAUGAGGAUCACCCAUGUGAGGAUAUCCAAAAGUUAAAUAAAAAGACGAAAAGGAGAAGGCGCAAAAA
apparent Kd [1]: 110 nM | apparent Kd [2]: 84.2 nM

GUCAUUGACAAGAAGGCAAACAUGAGGAUCACCCAUGUUCUGCAUGUAUAUUGAGGAUAUUGCCAAUGCAUGAGGAUCACCCAG
apparent Kd [1]: 11.7 nM | apparent Kd [2]: 20.2 nM

CAGAAGUCAGGAUAUCCAUGGCGGCACUUGCGUGGUGGCGUGGAGAAGGGACAUGAGGAUCACCCAUGUAAAGC
apparent Kd [1]: 57.4 nM | apparent Kd [2]: 45.3 nM

GUACGGAGGGAGAAGGGCUAGAAGGUCCAGCUUAUGUGUGUUGCAACAUGAGGAUCACCCAUGUAGCAGGAUAUCCCUUGUACA
apparent Kd [1]: 12.5 nM | apparent Kd [2]: 36.9 nM

UUCUUGGCAGGAUAUGCUCUUUUAGACAUGAGGAUCACCCAUGUGUUUAUUCUUUUUUUUGCAGAAGGGCCUUAAU
apparent Kd [1]: 93.9 nM | apparent Kd [2]: 88.8 nM

GCACUGGAUGUAGGAUAUCAGGACGAUAAGUCCUGAGAAGGACAUGAGGAUCACCCAUGUCUCAAAUACCAGUGCAAUAAUAUA
apparent Kd [1]: 12.3 nM | apparent Kd [2]: 14.8 nM

UCGAUAAGGAGAGGAUAUGGACAUGAGGAUCACCCAUGUACAUGGGAAUAUAUACUGAAUUUUUACUAGAAGGCUUACAUAUUU
apparent Kd [1]: 16.7 nM | apparent Kd [2]: 13.6 nM

CCAUGACAAAGUCAUGGAUAACGAACAUGAGGAUCACCCAUGUAGGAUAUGCUACUCAAAGAGUAGCAGAAGGACAUGUGUCUU
apparent Kd [1]: 32.7 nM | apparent Kd [2]: 165 nM

CAGCGAUAGCUGAAUGGUACAUGGGAGGAUAUGGGAAGAUACAUGAGGAUCACCCAUGUUAAAUACUAGAAGGCCCAUGUACCU
apparent Kd [3]: 14.9 nM | apparent Kd [4]: 5.45 nM

GCUGCAUAGUCAGGAUAUGCAAAGUAAUGUAUGGAAACAUACAUUACAACAUGAGGAUCACCCAUGUAGAAGGGACUGUGCAGU
apparent Kd [1]: 13.9 nM | apparent Kd [2]: 12.2 nM

AAAAAGGCAGGAUAUACAUGAGGAUCACCCAUGUAGUUGACAAAAAAGAGUCAACAGUGUAGAAGGGCCAAAAA
apparent Kd [1]: 19.3 nM | apparent Kd [2]: 24.6 nM

UUACUCAUGUAAGGAUAUGCAGCCGAAGCGGCUGCAGAAGGUACUAUAAUACAUGAGGAUCACCCAUGUAAAAUAAAUAAAGUU
apparent Kd [3]: 20.4 nM | apparent Kd [4]: 16.3 nM

GGCUGGUGACAGCAUCCAUCAAAACAUGAGGAUCACCCAUGUAGAAGGCUGUACGGUUACCGUACAGAGGAUAUACAAUGAUGU
apparent Kd [1]: 14 nM | apparent Kd [2]: 23.9 nM

ACCUAGUCAGGAUAUGUACGGACCGGAAGCGGAUCGGAGGAGCAGAAGGGACAUGAGGAUCACCCAUGUUUGUU
apparent Kd [1]: 25.3 nM | apparent Kd [2]: 28 nM

GGUCAUCAAGUCAGGAUAUCGUCUGGUCGAUCAGGCGAGAAGGGACAUGAGGAUCACCCAUGUCGACUCAUCAG
apparent Kd [1]: 28.7 nM | apparent Kd [2]: 127 nM

AUCAGCUUGACAGGAUAUGCAUGUCAGCGAAAGCUGACAAUCUUAAUAACAUGAGGAUCACCCAUGUAGAAGGGUCGAGCUGAU
apparent Kd [1]: 17.1 nM | apparent Kd [2]: 20.3 nM

UGUUGUAUUACAGGAUAUCUAUUAGAUUUAUUUAGAGAAGGGUAUUCACAUGAGGAUCACCCAUGUAUAUACGAGGAAGUUGUG
apparent Kd [3]: 57 nM | apparent Kd [4]: 58.6 nM

GUGCCUAACUAGAAGGCCCAAUGCAAAGCAUCGGGAGGAUAUGGGUUUAAUAAAUAAACAUGAGGAUCACCCAUGUGGCACAAA
apparent Kd [4]: 10.4 nM

CGUCAUCAAGUGAGGAUAUCGUCAAAUCAAUCAGGCGAGAAGGCACAUGAGGAUCACCCAUGUCGACUCAUCAC
apparent Kd [1]: 15.4 nM | apparent Kd [2]: 22.2 nM

GCGAUUUUGUAAGGAUAUACUCGAGUUUUAAGAGUAGAAGGUACUUACAUGAGGAUCACCCAUGUCUAACGAAAUACUAGUCGC
apparent Kd [3]: 10.5 nM | apparent Kd [4]: 8.44 nM

GUAGCAUGCCAAGGAUAUUCAUAUAGUAGGCAAACAUGAGGAUCACCCAUGUAAUGAUCGCAGUGGGAGAAGGUGGGAUGCUAC
apparent Kd [3]: 31.8 nM | apparent Kd [4]: 21.1 nM

UUAUUUAUACAAGGAUAUCUAUUGUUAAUACGACUUACAUGAGGAUCACCCAUGUUUUUAUGUUUAGAGAAGGUGUAUUUUCAG
apparent Kd [3]: 41.4 nM | apparent Kd [4]: 31.8 nM

UGAACCUUCACAGGAUAUCAUGCGAAAAUUGCGUGAGAAGGGUGAAUAUGGUGUUCAUAGUUGCACAUGAGGAUCACCCAUGUA
apparent Kd [3]: 191 nM | apparent Kd [4]: 128 nM

CAGUACUGAGGAUAUACAUGAGGAUCACCCAUGUGUCCCGGCUAGGAAACUAGCAAAAGUAGAAGGCAGUACUG
apparent Kd [1]: 24 nM | apparent Kd [2]: 516 nM

CGAUAACAUAGUUAUCCGUAACGGACAUGAGGAUCACCCAUGUAGGAUAUGUUACUCAACGGGUAACAGAAGGACAUGAGUCUU
apparent Kd [1]: 14.4 nM | apparent Kd [2]: 41.7 nM

CUUCGACAUGAGGAUCACCCAUGUCAGGAUAUUGUUUAUCUGGUUUUUUACAGAUAUACAAGAAGGGAUGUGUU
apparent Kd [1]: 27.5 nM | apparent Kd [2]: 24.6 nM

CAGAAGUCAGGAUAUGCAUGGCGGGACUUGCGUCGUGGCGUGCAGAAGGGACAUGAGGAUCACCCAUGUGGAGA
apparent Kd [1]: 138 nM | apparent Kd [2]: 224 nM

UCAUUUAAUACAGGAUAUGUUAGUAUACAGUUGAUUGGUUAUUACAUAAUAACAGAAGGGUAGAACAUGAGGAUCACCCAUGUA
apparent Kd [3]: 254 nM | apparent Kd [4]: 131 nM

UUAAUUCUGAUUCUUGAAAUACAUGAGGAUCACCCAUGUUCACAGGAUAUUGAUUAUGGUAGUAACAAGAAGGGUGUAUCAUAU
apparent Kd [1]: 66 nM | apparent Kd [2]: 113 nM

UGCAUGCUAGGAUAUACGGGACAUUAGGGUUCGUUGUGUGGACAUGAGGAUCACCCAUGUAGAAGGAGCGUGCU
apparent Kd [1]: 85.6 nM | apparent Kd [2]: 243 nM

CAGGGUUCGUGAAUAAGCUAGCUUCGAGAAGGGCCACAUGAGGAUCACCCAUGUCAGCGAAAACGGCAGGAUAUCGAGGGUGAG
apparent Kd [3]: 147 nM | apparent Kd [4]: 48.4 nM

CUCCUACAUGAGGAUCACCCAUGUCAGGAUAUCUCAGUGGUACCUAAAUUUACCACCCAGAGAAGGGACGUGCA
apparent Kd [1]: 13.3 nM | apparent Kd [2]: 17.7 nM

GUGUCCUUAGGAUAUGUUGAGUUAUACAUGAGGAUCACCCAUGUUCCUCGGUAUUGGUCCAUAGAAGGAAGGUUGC
apparent Kd [1]: 346 nM | apparent Kd [2]: 337 nM

UGGUAACAUGAGGAUCACCCAUGUCAGGAUAUCAGUAAGAAUAGAUUAGAUUAGAAUAUGAGAAGGGACUAUAU
apparent Kd [1]: 37.3 nM | apparent Kd [2]: 31.6 nM

GUGCGGUAGGAGAAGGACGGCGGGUUCUUUUCAUACAUGAGGAUCACCCAUGUAGGAUAUCCUACCUCACGCGGCCUACUACAG
apparent Kd [1]: 8.61 nM | apparent Kd [2]: 13.5 nM

UGGUACAUGAGGAUCACCCAUGUAAGAGCCCUCAUGCGAUGUAGAAGGUUAAUGCGAGUAGUGCUAAAGGAUAUACAUGAGUUU
apparent Kd [1]: 212 nM | apparent Kd [2]: 173 nM
